# From ChEMBL document CHEMBL2176870 (J Med Chem, 2012)
# Calls of active or inactive are those of the source. No cut-off for these calls is given here.
# What was measured:
# [1] = Plasma clearance in Sprague-Dawley rat plasma at 2 x 50 mg/kg, iv; type: ADME, organism-based; design: dose 50 mg/kg, route intravenous
# Proteus mirabilis = assay: Antibacterial activity against Proteus mirabilis; type: functional
# Escherichia coli [2] = assay: Antibacterial activity against Escherichia coli; type: functional
# Moraxella catarrhalis = assay: Antibacterial activity against Moraxella catarrhalis; type: functional
# Haemophilus influenzae = assay: Antibacterial activity against Haemophilus influenzae; type: functional
# Neisseria meningitidis = assay: Antibacterial activity against Neisseria meningitidis; type: functional
# Neisseria gonorrhoeae = assay: Antibacterial activity against Neisseria gonorrhoeae; type: functional
# Staphylococcus aureus [3] = assay: Antibacterial activity against methicillin-resistant Staphylococcus aureus NRS384 assessed as killing activity at 600 to 1200 mg q6h with prolonged infusion of 2 hrs; type: functional, organism-based
# Staphylococcus aureus [4] = assay: Antibacterial activity against methicillin-resistant Staphylococcus aureus NRS385 infected in Swiss mouse; type: functional
# How it was run: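 Murine lethal systemic infection by intraperitoneal MRSA challenge. A single subcutaneous dose was given 5 min after infection.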
# Staphylococcus aureus [5] = assay: Antibacterial activity against methicillin-resistant Staphylococcus aureus NRS385; type: functional
# How it was run: (§1)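 CLSI broth microdilution: serial 2-fold dilutions from 0.06 to 64 μg/mL in cation-adjusted Mueller–Hinton broth, inoculum 5 × 10^5 CFU/mL, 35 °C for 18 h. MIC is the lowest concentration with no visible growth.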
# Staphylococcus aureus [6] = assay: Antibacterial activity against methicillin-resistant Staphylococcus aureus NRS384; type: functional; how it was run: as §1
# Staphylococcus aureus [7] = assay: Antibacterial activity against methicillin-resistant Staphylococcus aureus NRS382; type: functional; how it was run: as §1
# [8] = Terminal elimination half life in Sprague-Dawley rat lung at 2 x 50 mg/kg, iv; type: ADME, organism-based; design: dose 50 mg/kg, route intravenous; settings: read-out: beta t1/2 (converted)
# How it was run: (§2)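 Female Sprague–Dawley rats given two iv doses of 50 mg/kg. Levels measured in plasma, liver, kidney, brain, heart and lung. Cmax reported as ng/g for tissue and ng/mL for plasma; AUC(0–∞) as ng·h/mL. Half-life is the terminal elimination value.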
# [9] = Terminal elimination half life in Sprague-Dawley rat heart at 2 x 50 mg/kg, iv; type: ADME, organism-based; design: dose 50 mg/kg, route intravenous; settings: read-out: beta t1/2 (converted); how it was run: as §2
# [10] = Terminal elimination half life in Sprague-Dawley rat brain at 2 x 50 mg/kg, iv; type: ADME, organism-based; design: dose 50 mg/kg, route intravenous; settings: read-out: beta t1/2 (converted); how it was run: as §2
# [11] = Terminal elimination half life in Sprague-Dawley rat kidney at 2 x 50 mg/kg, iv; type: ADME, organism-based; design: dose 50 mg/kg, route intravenous; settings: read-out: beta t1/2 (converted); how it was run: as §2
# [12] = Terminal elimination half life in Sprague-Dawley rat liver at 2 x 50 mg/kg, iv; type: ADME, organism-based; design: dose 50 mg/kg, route intravenous; settings: read-out: beta t1/2 (converted); how it was run: as §2
# [13] = Terminal elimination half life in Sprague-Dawley rat plasma at 2 x 50 mg/kg, iv; type: ADME, organism-based; design: dose 50 mg/kg, route intravenous; settings: read-out: beta t1/2 (converted); how it was run: as §2
# [14] = AUC (0 to infinity) in Sprague-Dawley rat lung at 2 x 50 mg/kg, iv; type: ADME, organism-based; design: time infinity, dose 50 mg/kg, route intravenous; how it was run: as §2
# [15] = AUC (0 to infinity) in Sprague-Dawley rat heart at 2 x 50 mg/kg, iv; type: ADME, organism-based; design: time infinity, dose 50 mg/kg, route intravenous; how it was run: as §2
# [16] = AUC (0 to infinity) in Sprague-Dawley rat brain at 2 x 50 mg/kg, iv; type: ADME, organism-based; design: time infinity, dose 50 mg/kg, route intravenous; how it was run: as §2
# [17] = AUC (0 to infinity) in Sprague-Dawley rat liver at 2 x 50 mg/kg, iv; type: ADME, organism-based; design: time infinity, dose 50 mg/kg, route intravenous; how it was run: as §2
# [18] = AUC (0 to infinity) in Sprague-Dawley rat plasma at 2 x 50 mg/kg, iv; type: ADME, organism-based; design: time infinity, dose 50 mg/kg, route intravenous; how it was run: as §2
# [19] = Cmax in Sprague-Dawley rat lung at 2 x 50 mg/kg, iv; type: ADME, organism-based; design: dose 50 mg/kg, route intravenous; how it was run: as §2
# [20] = Cmax in Sprague-Dawley rat heart at 2 x 50 mg/kg, iv; type: ADME, organism-based; design: dose 50 mg/kg, route intravenous; how it was run: as §2
# [21] = Cmax in Sprague-Dawley rat brain at 2 x 50 mg/kg, iv; type: ADME, organism-based; design: dose 50 mg/kg, route intravenous; how it was run: as §2
# [22] = Cmax in Sprague-Dawley rat kidney at 2 x 50 mg/kg, iv; type: ADME, organism-based; design: dose 50 mg/kg, route intravenous; how it was run: as §2
# [23] = Cmax in Sprague-Dawley rat liver at 2 x 50 mg/kg, iv; type: ADME, organism-based; design: dose 50 mg/kg, route intravenous; how it was run: as §2
# [24] = Cmax in Sprague-Dawley rat plasma at 2 x 50 mg/kg, iv; type: ADME, organism-based; design: dose 50 mg/kg, route intravenous; how it was run: as §2
# Canis familiaris [25] = assay: Toxicity in beagle dog assessed as cardiovascular functions up to 100 mg/kg, iv; type: organism-based, Canis lupus familiaris, Heart; design: dose 100 mg/kg, route intravenous; settings: in vivo
# How it was run: (§3)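 Beagle dogs given single iv infusions up to 100 mg/kg. Clinical signs and cardiovascular function, including QT interval, were monitored.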
# Canis familiaris [26] = assay: Toxicity in beagle dog assessed as clinical signs of toxicity up to 100 mg/kg, iv; type: organism-based, Canis lupus familiaris; design: dose 100 mg/kg, route intravenous; settings: in vivo; how it was run: as §3
# [27] = Toxicity in iv dosed dog administered bid for 2 weeks; type: organism-based, Canis lupus familiaris; settings: in vivo
# How it was run: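 Dogs dosed iv twice daily for 14 days; NOAEL determined, with body weight monitored.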
# [28] = Toxicity in iv dosed rat administered bid for 2 weeks; type: organism-based; settings: in vivo
# How it was run: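 Rats dosed iv twice daily for 14 days. NOAEL assessed from clinical findings and from macroscopic and microscopic examination.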
# [29] = Toxicity in iv dosed mouse; type: organism-based; settings: in vivo
# How it was run: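 Single intravenous dosing in mice; maximum tolerated dose determined.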
# Albumin = Albumin (Homo sapiens, UniProt P02768); assay: Binding affinity to human serum albumin; type: ADME; settings: isolated protein
# [30] = Inhibition of cytochrome P450; type: ADME
# [31] = Thermodynamic aqueous solubility of the compound in 1 to 5% of glucose; type: physicochemical; settings: 1 to 5% glucose in water; read-out: Therm_solubility
# How it was run: (§4)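 Solubility measured in an aqueous solution containing 20% hydroxypropyl-β-cyclodextrin together with 1–5% glucose.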
# [32] = Thermodynamic aqueous solubility of the compound in 20% hydroxypropyl-beta-cyclodextrin; type: physicochemical; settings: 20% hydroxypropyl-beta-cyclodextrin in water; read-out: Therm_solubility; how it was run: as §4
# [33] = Thermodynamic aqueous solubility of the compound at pH 7.4; type: physicochemical; settings: buffer, read-out: Therm_solubility
# [34] = tested on: Staphylococcus haemolyticus; assay: Antibacterial activity against methicillin-resistant Staphylococcus haemolyticus; type: functional
# [35] = tested on: Staphylococcus epidermidis; assay: Antibacterial activity against methicillin-resistant Staphylococcus epidermidis; type: functional
# Staphylococcus aureus [36] = assay: Antibacterial activity against methicillin-susceptible Staphylococcus aureus; type: functional
# Staphylococcus aureus [37] = assay: Antibacterial activity against methicillin-resistant Staphylococcus aureus; type: functional
# [38] = Cytotoxicity against human HepG2 cells; type: cell-based; settings: read-out: ED50 (the source's name)
# Streptococcus pneumoniae = assay: Antibacterial activity against Streptococcus pneumoniae D39 after 18 hrs by broth microdilution method; type: functional; settings: D39, 18 h
# How it was run: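 CLSI broth microdilution with 2-fold dilutions from 0.06 to 64 μg/mL. Cation-adjusted Mueller–Hinton broth with 2.5% lysed horse blood, inoculum 5 × 10^5 CFU/mL, grown at 35 °C for 18 h in 5% CO2. MIC is the lowest concentration showing no visible growth.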
# Enterococcus faecalis = assay: Antibacterial activity against Enterococcus faecalis ATCC 29212 after 18 hrs by broth microdilution method; type: functional; settings: ATCC 29212, 18 h
# How it was run: (§5)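 CLSI broth microdilution with serial 2-fold dilutions from 0.06 to 64 μg/mL. Cation-adjusted Mueller–Hinton broth, inoculum 5 × 10^5 CFU/mL, incubated at 35 °C for 18 h. MIC taken as the lowest concentration with no visible growth.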
# Rattus norvegicus = assay: Toxicity in rat assessed as effect on central nervous system and respiratory functions up to 200 mg/kg, iv; type: organism-based; design: dose 200 mg/kg, route intravenous; settings: in vivo
# How it was run: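 Safety pharmacology in rats given single iv injections up to 200 mg/kg. Clinical signs, central nervous system effects and respiratory function were monitored.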
# Escherichia coli [39] = assay: Antibacterial activity against Escherichia coli C7 after 18 hrs by broth microdilution method; type: functional; settings: C7, 18 h
# Staphylococcus aureus [40] = assay: Antibacterial activity against Staphylococcus aureus CIP54.146 after 18 hrs by broth microdilution method; type: functional; settings: CIP54.146, 18 h; how it was run: as §5
# Chain of Albumin (P02768 whole entry): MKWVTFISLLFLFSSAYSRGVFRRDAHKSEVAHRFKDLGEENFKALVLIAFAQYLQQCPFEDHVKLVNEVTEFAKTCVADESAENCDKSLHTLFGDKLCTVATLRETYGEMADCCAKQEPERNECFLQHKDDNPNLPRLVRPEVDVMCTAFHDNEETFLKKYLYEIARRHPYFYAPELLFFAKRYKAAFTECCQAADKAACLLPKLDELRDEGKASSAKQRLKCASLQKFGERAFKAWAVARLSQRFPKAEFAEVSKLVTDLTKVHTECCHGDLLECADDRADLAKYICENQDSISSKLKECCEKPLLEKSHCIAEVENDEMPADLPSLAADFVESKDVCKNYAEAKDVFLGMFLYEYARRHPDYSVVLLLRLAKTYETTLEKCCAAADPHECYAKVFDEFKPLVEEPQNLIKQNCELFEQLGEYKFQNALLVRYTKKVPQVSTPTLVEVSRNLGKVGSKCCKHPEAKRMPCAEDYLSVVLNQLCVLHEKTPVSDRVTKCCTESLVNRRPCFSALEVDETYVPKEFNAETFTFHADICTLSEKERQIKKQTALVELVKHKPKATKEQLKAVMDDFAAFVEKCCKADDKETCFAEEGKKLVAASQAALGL
structure (smiles),measurement,setting,value
CCc1cc(O)c(Oc2ccc(C(N)=O)cc2F)cc1F,clearance,[1],107 mL/min/kg
same,MIC90,Proteus mirabilis,2 µg/mL
same,MIC90,Escherichia coli [2],1 µg/mL
same,MIC90,Moraxella catarrhalis,2 µg/mL
same,MIC90,Haemophilus influenzae,0.5 µg/mL
same,MIC90,Neisseria meningitidis,0.25 µg/mL
same,MIC90,Neisseria gonorrhoeae,0.25 µg/mL
same,Activity,Staphylococcus aureus [3],Active
same,ED50,Staphylococcus aureus [4],28.3 mg/kg
same,MIC,Staphylococcus aureus [5],0.06 µg/mL
same,MIC,Staphylococcus aureus [6],0.06 µg/mL
same,MIC,Staphylococcus aureus [7],0.06 µg/mL
same,half-life,[8],5.9 h
same,half-life,[9],5 h
same,half-life,[10],4.2 h
same,half-life,[11],8.5 h
same,half-life,[12],9.2 h
same,half-life,[13],4.9 h
same,AUC(0-inf),[14],18400 ng·h/mL
same,AUC(0-inf),[15],23900 ng·h/mL
same,AUC(0-inf),[16],27600 ng·h/mL
same,AUC(0-inf),[17],105000 ng·h/mL
same,AUC(0-inf),[18],13900 ng·h/mL
same,Cmax,[19],28900 ng/g
same,Cmax,[20],42100 ng/g
same,Cmax,[21],37800 ng/g
same,Cmax,[22],63000 ng/g
same,Cmax,[23],51700 ng/g
same,Cmax,[24],30400 ng/mL
same,Activity,Canis familiaris [25],Non-toxic
same,Activity,Canis familiaris [26],Non-toxic
same,NOAEL at 336 h,[27],100 mg/kg/day
same,NOAEL at 336 h,[28],200 mg/kg/day
same,MTD,[29],> 200 mg/kg
same,Activity,Albumin,95%
same,inhibition (INH),[30],Active
same,solubility thermodynamic,[31],11.3 mg/mL
same,solubility thermodynamic,[32],11.3 mg/mL
same,solubility thermodynamic,[33],0.02 mg/mL
same,MIC90,[34],0.5 µg/mL
same,MIC90,[35],2 µg/mL
same,MIC90,Staphylococcus aureus [36],0.06 µg/mL
same,MIC90,Staphylococcus aureus [37],0.12 µg/mL
same,CC50,[38],> 32 µg/mL
same,MIC,Streptococcus pneumoniae,> 32 µg/mL
same,MIC,Enterococcus faecalis,> 32 µg/mL
same,Activity,Rattus norvegicus,Non-toxic
same,MIC,Escherichia coli [39],0.5 µg/mL
same,MIC,Staphylococcus aureus [40],0.062 µg/mL
